According to ChEMBL document CHEMBL3875170, “2-Methyl-4/5-nitroimidazole derivatives potentiated against sexually transmitted Trichomonas: Design, synthesis, biology and 3D-QSAR study” (Eur J Med Chem, 2016):
In brackets after ≈: the same amount, converted by molar mass.

Assays:
Trichomonas vaginalis [1] = assay: Antiparasitic activity against metronidazole sensitive Trichomonas vaginalis ATCC 33592 after 48 hrs by trypan blue exclusion assay; assay type: functional; settings: ATCC 33592, 48 h
Trichomonas vaginalis [2] = assay: Antiparasitic activity against metronidazole resistant Trichomonas vaginalis ATCC 50143 after 48 hrs by trypan blue exclusion assay; assay type: functional; settings: ATCC 50143, 48 h
Method in brief: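 T. vaginalis trophozoites ([…]), log phase, grown in TYM with 10% FCS, vitamin mix and penicillin/streptomycin at 37 °C. Test agents from DMSO stocks serially diluted in TYM; DMSO/TYM vehicle controls. Anaerobic incubation at 37 °C with microscopic viability checks from 3 to 48 h by trypan blue exclusion. MIC is the lowest concentration killing all cells by 48 h. Repeated three times.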

[3] = Cytotoxicity against human HeLa cells after 24 hrs by MTT assay; assay type: toxicity, cell-based
Method in brief: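 HeLa cells seeded at 2 × 10⁴ per well in DMEM with 10% FCS, in triplicate, and held 24 h at 37 °C in 5% CO₂. Exposed to compound dilutions for 24 h; controls received 0.05% DMSO. MTT in PBS pH 7.4 added, formazan dissolved in DMSO, OD540 read. IC50 taken as the concentration killing 50% of cells.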

[4] = Selectivity index, ratio of IC50 for human HeLa cells to MIC for metronidazole sensitive Trichomonas vaginalis ATCC 33592; assay type: toxicity, cell-based; settings: read-out: Selectivity Index
Method in brief: (§1)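 SI is HeLa IC50 divided by parasite MIC. HeLa cells seeded at 2 × 10⁴/well in triplicate in DMEM with 10% FCS, 24 h at 37 °C in 5% CO2. Medium then replaced with compound dilutions (0.05% DMSO controls) for 24 h. Viability by MTT read at OD540; IC50 is the concentration killing 50% of cells. MIC from 48 h trypan blue parasite killing in TYM.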

[5] = Selectivity index, ratio of IC50 for human HeLa cells to MIC for metronidazole resistant Trichomonas vaginalis ATCC 50143; assay type: toxicity, cell-based; settings: read-out: Selectivity Index; method in brief: as §1
Trichomonas vaginalis [6] = assay: Potency index, ratio of metronidazole MIC to compound MIC for metronidazole resistant Trichomonas vaginalis ATCC 50143; assay type: functional

| SMILES | MIC (Trichomonas vaginalis [1]) [µM] | MIC (Trichomonas vaginalis [2]) [µM] | IC50 at 24 h [3] [mM] | selectivity ratio [4] | selectivity ratio [5] | Ratio (Trichomonas vaginalis [6]) |
| --- | --- | --- | --- | --- | --- | --- |
| Cc1nc([N+](=O)[O-])cn1CC(O)CSC(=S)N1CCN(C(=O)OC(C)(C)C)CC1 (racemic) | 28.1 (≈ 12.5 µg/mL) | 562 (≈ 250 µg/mL) | > 5 | > 178 | > 9 | – |
| Cc1ncc([N+](=O)[O-])n1CC(O)CN1CCC(Cc2ccccc2)CC1 (racemic) | 34.9 (≈ 12.5 µg/mL) | 140 (≈ 50.1 µg/mL) | 1.43 | 40 | 10 | <=12.7 |
| Cc1ncc([N+](=O)[O-])n1CC(O)CSC(=S)N1CCOCC1 (racemic) | 36.1 (≈ 12.5 µg/mL) | 144 (≈ 50.1 µg/mL) | 4.52 | 125 | 31 | 2.5 - 12.6 |
| CCN(CC)C(=S)SCC(O)Cn1c([N+](=O)[O-])cnc1C (racemic) | 37.6 (≈ 12.5 µg/mL) | 75.3 (≈ 25 µg/mL) | 2.46 | 65 | 32 | <=12.7 |
| Cc1nc([N+](=O)[O-])cn1CC(O)CN1CCN(c2ccccn2)CC1 (racemic) | 144 (≈ 50.1 µg/mL) | 1450 (≈ 501 µg/mL) | > 5 | > 34 | > 3 | – |
| Cc1nc([N+](=O)[O-])cn1CC(O)Cn1cncn1 (racemic) | 99.2 (≈ 25 µg/mL) | 992 (≈ 250 µg/mL) | > 5 | > 50 | > 5 | – |
| CCN1CCN(C(=S)SCC(O)Cn2cc([N+](=O)[O-])nc2C)CC1 (racemic) | 134 (≈ 50.1 µg/mL) | 1340 (≈ 501 µg/mL) | > 5 | > 37 | > 3 | – |
| Cc1ncc([N+](=O)[O-])n1CC(O)CN1CCCCC1C (racemic) | 55.4 (≈ 15.6 µg/mL) | 443 (≈ 125 µg/mL) | > 5 | > 90 | > 11 | – |
| Cc1nc([N+](=O)[O-])cn1CC(O)CSC(=S)N1CCCC(C)C1 (racemic) | 34.9 (≈ 12.5 µg/mL) | 1400 (≈ 501 µg/mL) | 2.7 | 105 | 2 | – |
| Cc1ncc([N+](=O)[O-])n1CC(O)CN1CCCCCC1 (racemic) | 22.2 (≈ 6.26 µg/mL) | 44.3 (≈ 12.5 µg/mL) | > 5 | > 227 | > 113 | <=12.7 |
| COc1ccccc1N1CCN(C(=S)SCC(O)Cn2c([N+](=O)[O-])cnc2C)CC1 (racemic) | 27.7 (≈ 12.5 µg/mL) | 55.4 (≈ 25 µg/mL) | > 5 | > 185 | > 90 | <=12.7 |
| Cc1ncc([N+](=O)[O-])n1CC(O)CN1CCOCC1 (racemic) [MORINIDAZOLE] | 46.3 (≈ 12.5 µg/mL) | 92.6 (≈ 25 µg/mL) | > 5 | > 108 | > 54 | <=12.7 |
| CCCCN1CCN(C(=S)SCC(O)Cn2cc([N+](=O)[O-])nc2C)CC1 (racemic) | 125 (≈ 50.1 µg/mL) | – | 4.33 | 34 | – | – |
| Cc1nc([N+](=O)[O-])cn1CC(O)CN1CCN(c2cccc(Cl)c2Cl)CC1 (racemic) | 121 (≈ 50 µg/mL) | 1210 (≈ 500 µg/mL) | 3.62 | 30 | 3 | – |
| Cc1nc([N+](=O)[O-])cn1CC(O)Cn1c([N+](=O)[O-])cnc1C (racemic) | 50.4 (≈ 15.6 µg/mL) | 101 (≈ 31.3 µg/mL) | 4.35 | 86 | 43 | <=12.7 |
| Cc1ncc([N+](=O)[O-])n1CC(O)CN1CCN(c2ncccn2)CC1 (racemic) | 22.5 (≈ 7.82 µg/mL) | 90 (≈ 31.3 µg/mL) | 3.93 | 174 | 43 | <=12.7 |
| Cc1ncc([N+](=O)[O-])n1CC(O)CN1CCN(c2ccco2)CC1 (racemic) | 21.5 (≈ 7.21 µg/mL) | 172 (≈ 57.7 µg/mL) | 3.52 | 163 | 20 | <=12.7 |
| Cc1nc([N+](=O)[O-])cn1CC(O)CSC(=S)N1CCN(c2cccc(Cl)c2)CC1 (racemic) | 54.9 (≈ 25.1 µg/mL) | 549 (≈ 251 µg/mL) | 1.74 | 31 | 3 | – |
| COc1ccccc1N1CCN(C(=S)SCC(O)Cn2cc([N+](=O)[O-])nc2C)CC1 (racemic) | 222 (≈ 100 µg/mL) | 1110 (≈ 501 µg/mL) | > 5 | > 22 | > 4 | – |
